PPC-1+TRAIL kill = kills PPC-1 cancer cells in the presence of TRAIL | 220,000 tested, 0.41% active | PPC-1 cells + TRAIL, ATPLite viability luminescence | cell killing (% activity), % at 4 µM or 5 µM;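 active means cell killing above 50% in the first pass at 4 µM, then a duplicate retest at 5 µM averaging 50% or more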;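 further: plate controls were cells with TRAIL plus DMSO for no effect and medium-only wells lacking cells for full effect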
APP 5'UTR act = APP 5'UTR luciferase reporter activation. AID 1276. SH-SY5Y APP 5'UTR luciferase reporter, luminescence; zero percent = DMSO vehicle wells. activation, % at 2 µM. 190,000 tested, 1% active;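 active means activation above a set limit, based on mean plus 3 SD of controls, cut at about 140% in these data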
FLuc stim CS = affects firefly luciferase, flagging false hits in luciferase stimulation screens. activation factor at 10 µM. ATPlite luciferase biochemical, luminescence, 10 min; 0 = ATP-free wells, 1 = DMSO control. P08659. 200,000 tested, under 10 active. AID 1027;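 active means luciferase activation factor, scaled between plate controls, of at least 2 with compound at 10 µM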
Target sequence (P08659 whole entry, looked up): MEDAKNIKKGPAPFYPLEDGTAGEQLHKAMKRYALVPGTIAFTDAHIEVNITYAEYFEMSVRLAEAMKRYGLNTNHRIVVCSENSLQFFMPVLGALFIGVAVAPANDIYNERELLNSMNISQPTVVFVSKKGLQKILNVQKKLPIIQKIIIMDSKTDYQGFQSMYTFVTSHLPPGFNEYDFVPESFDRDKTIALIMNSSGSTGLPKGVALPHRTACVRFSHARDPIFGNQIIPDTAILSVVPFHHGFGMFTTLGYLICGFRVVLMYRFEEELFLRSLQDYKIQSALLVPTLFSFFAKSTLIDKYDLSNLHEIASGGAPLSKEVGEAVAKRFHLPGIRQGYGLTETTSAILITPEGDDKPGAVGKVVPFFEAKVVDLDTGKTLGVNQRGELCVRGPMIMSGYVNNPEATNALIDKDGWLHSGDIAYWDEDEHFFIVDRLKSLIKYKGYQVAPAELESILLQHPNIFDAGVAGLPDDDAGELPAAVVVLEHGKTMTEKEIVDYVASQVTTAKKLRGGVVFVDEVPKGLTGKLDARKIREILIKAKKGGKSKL
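System: cell-free luciferase reagent; medium: PBS as buffer for the ATP substrate; doses: test compounds dosed from 2 mM stocks in 100% DMSO; incubation: 10 min, room temperature; measured by: luminescence from luciferase reaction; read-out: luciferase activation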
C8 TRAIL sens = sensitizes caspase-8 expressing cells to TRAIL; NB7+C8 cells + TRAIL, ATPlite viability luminescence; inhibition (viability loss, TRAIL sensitization), % at 10 µM; 360,000 tested, 1% active; AID 624354;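 active means compounds causing at least 50% loss of cell viability in the single-dose screen, relative to plate controls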
NF-kB neuron act = compounds increasing NF-kB expression in human neuronal cells | NF-kB reporter expression; hits give high values | fold change at 12.5 µM | 190,000 tested, 1.6% active | AID 1239; in the data active means fold change above about 3.3
FLuc inhib CS = counter-screen for luciferase assay inhibitors: firefly luciferase inhibition; inhibition, % at 10 µM; 200,000 tested, 1.5% active; AID 1006; ATPLite firefly luciferase biochemical luminescence, 10 min; P08659;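 active means inhibition above about 50% when tested at 10 µM, limit read from the data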
* = called active by the depositor. Most compounds without a hit are left out; they make up all but 2.2% or so of the library.

Results for CCCC(=O)Nc1ccc(-c2nc3cc(C)ccc3o2)cc1 ?
PPC-1+TRAIL kill: 39; APP 5'UTR act: 190*; FLuc stim CS: 0.6; C8 TRAIL sens: 31; NF-kB neuron act: 5.1*; FLuc inhib CS: 38

What do the screens show for `CC(C(=O)NC1CCCC1)n1c(C2CC2)nc2ccccc21` (centres undefined)?
C8 TRAIL sens: 0

What do the screens show for `O/N=C/c1ccc(OCc2ccccc2F)c(Cl)c1`?
PPC-1+TRAIL kill: 30; APP 5'UTR act: 135; FLuc stim CS: 0.6; C8 TRAIL sens: 11; NF-kB neuron act: 1.2; FLuc inhib CS: 44

Results for O=C(Cn1ncc(Cl)c(Cl)c1=O)Nc1ccc2c(c1)OCO2 ?
C8 TRAIL sens: 94*

What do the screens show for `Cc1ccc(CN2C(=O)C(C)Sc3ccc(C#N)cc32)cc1` (centres undefined)?
C8 TRAIL sens: -13

What do the screens show for `CCCCN(C)c1c(C)nc2ccc(C(=O)Nc3cc(-c4ccccc4)ccc3OC)cn12`?
C8 TRAIL sens: 11

What do the screens show for `COC(=O)[C@]12CCCCC=C1N(Cc1cccc3ccccc13)C(=O)[C@H](CC(=O)NCCC(C)C)C2`?
C8 TRAIL sens: 10

What do the screens show for `CC(C)(C)OC(=O)NCc1ccc(NC(=O)c2nc[nH]c2C(=O)NCCN(CCNC(=O)c2[nH]cnc2C(=O)Nc2ccc(CNC(=O)OC(C)(C)C)cc2)CCNC(=O)c2[nH]cnc2C(=O)Nc2ccc(CNC(=O)OC(C)(C)C)cc2)cc1`?
C8 TRAIL sens: -3

How did O=C(COc1ccc2c(-c3ccccc3)cc(=O)oc2c1)N1C[C@H]2C[C@@H](C1)c1cccc(=O)n1C2 do in these assays?
C8 TRAIL sens: -5

Results for COc1ccc(/C=C/C(=O)c2ccc(O)cc2)cc1CN1CCOCC1 ?
PPC-1+TRAIL kill: -4; APP 5'UTR act: 18; FLuc stim CS: 1.1; C8 TRAIL sens: -7; NF-kB neuron act: 3.7*; FLuc inhib CS: -5

Results for O=C(Nc1ccc(F)cc1)C(c1cc2ccccc2o1)N1CCN(C(=O)c2ccco2)CC1 (centres undefined) ?
C8 TRAIL sens: -3

How did CCc1ccc(CNC(=O)Cc2ccc(NC(=O)C3=C(C)OCCS3)cc2)cc1 do in these assays?
C8 TRAIL sens: 53*

How did CC(C)NC(=O)c1cc(C2CCCCN2C(=O)c2cc(C(C)(C)C)nn2C)on1 (centres undefined) do in these assays?
C8 TRAIL sens: -8

How did COc1cccc(C=NNc2nnc(NN=Cc3cccc(OC)c3OC)c3ccccc23)c1OC do in these assays?
C8 TRAIL sens: 80*

How did CC1=C(C(=O)N2CCOCC2)CC(CC(=O)NC(c2ccccc2)c2ccccc2)C(=O)N1Cc1ccc(F)cc1 (centres undefined) do in these assays?
C8 TRAIL sens: -7

What do the screens show for `COc1ccc(OC(=O)N2C/C(=C/c3ccccc3)C(=O)/C(=C\c3ccccc3)C2)cc1`?
C8 TRAIL sens: 52*

How did O=c1oc(-c2cc3ccccc3o2)nc2sc3c(c12)CCCC3 do in these assays?
PPC-1+TRAIL kill: 11; APP 5'UTR act: 226*; FLuc stim CS: 0.6; C8 TRAIL sens: -4; NF-kB neuron act: 1.2; FLuc inhib CS: 35

How did Cc1ccccc1-c1cc2nc(Oc3cccc4ccccc34)n(C)c(=O)c2s1 do in these assays?
C8 TRAIL sens: -15

What do the screens show for `CCOC(=O)c1ccc(NC(=O)c2nc[nH]c2C(=O)NCCCCNC(=O)c2[nH]cnc2C(=O)Nc2ccc(C(=O)OCC)cc2)cc1`?
C8 TRAIL sens: 46

Results for COc1ccc(C(=O)Nc2nc3ccccc3c(=O)[nH]2)cc1 ?
PPC-1+TRAIL kill: 11; APP 5'UTR act: 177*; FLuc stim CS: 0.6; C8 TRAIL sens: 36; NF-kB neuron act: 4*; FLuc inhib CS: 39

What do the screens show for `OCC1OC(n2ccc3c(NO)ncnc32)C(O)C1O` (centres undefined)?
C8 TRAIL sens: 92*

What do the screens show for `CC(C)(C)c1cc(NC(=O)C2(C)CCN2C(=O)C2(c3ccccc3)CC2)no1` (centres undefined)?
C8 TRAIL sens: -2

Results for O=C(Nc1nccs1)c1cnc2sccn2c1=O ?
C8 TRAIL sens: -4

Results for COc1cccc2cc(-c3nc4ccccc4[nH]3)c(=O)oc12 ?
C8 TRAIL sens: 54*

Results for Oc1c(Cl)cc(Cl)cc1C=Nc1cc(C(F)(F)F)ccc1N1CCc2ccccc2C1 ?
PPC-1+TRAIL kill: 37; C8 TRAIL sens: 53*

How did COC(=O)C1=C(C)N(Cc2ccccc2)C(=NCCc2c[nH]c3ccccc23)N[C@H]1c1cccc(C(F)(F)F)c1 do in these assays?
C8 TRAIL sens: 52*

Results for CCOC(=O)C1=C[C@@H](C2CCCCC2)N(S(=O)(=O)c2ccc([N+](=O)[O-])cc2)[C@H]1c1ccccc1 ?
C8 TRAIL sens: -9
